Source: ChEMBL document CHEMBL1149099, “Comparative in vivo stability of copper-64-labeled cross-bridged and conventional tetraazamacrocyclic complexes” (J Med Chem, 2004)
One block for each substance: values may come before it.

Experiments:
Rattus norvegicus [1] = species: Rattus norvegicus; test: Biodistribution of radiolabeled compound in rat blood after 24 hr postinjection activity expressed as %ID/Organ; format: ADME, organism-based; details: in vivo
Rattus norvegicus [2] = species: Rattus norvegicus; test: Biodistribution of radiolabeled compound in rat liver after 24 hr postinjection activity expressed as %ID/Organ; format: ADME, organism-based; details: in vivo
Rattus norvegicus [3] = species: Rattus norvegicus; test: Biodistribution of radiolabeled compound in rat kidney after 24 hr postinjection activity expressed as %ID/Organ; format: ADME, organism-based; details: in vivo
Rattus norvegicus [4] = species: Rattus norvegicus; test: Biodistribution of radiolabeled compound in rat muscle after 5 min activity expressed as %ID/Organ; format: ADME, organism-based, Muscle tissue; details: in vivo
In short: (§1)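 Mature female Sprague-Dawley rats (180–200 g) each received the 64Cu complex diluted with saline, about 15 μCi in 150 μL. Groups were sacrificed at 5 min, 30 min, 2 h and 24 h postinjection. Organs were excised, weighed and gamma-counted. %ID/organ was calculated against a weighed, counted standard.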

Rattus norvegicus [5] = species: Rattus norvegicus; test: Biodistribution of radiolabeled compound in rat blood after 24 hr activity expressed as %ID/Organ; format: ADME, organism-based; details: in vivo; in short: as §1
Rattus norvegicus [6] = species: Rattus norvegicus; test: Biodistribution of radiolabeled compound in rat blood after 2 hr activity expressed as %ID/Organ; format: ADME, organism-based; details: in vivo; in short: as §1
Rattus norvegicus [7] = species: Rattus norvegicus; test: Biodistribution of radiolabeled compound in rat blood after 30 min activity expressed as %ID/Organ; format: ADME, organism-based; details: in vivo, 0.5 h; in short: as §1
Rattus norvegicus [8] = species: Rattus norvegicus; test: Biodistribution of radiolabeled compound in rat blood after 5 min activity expressed as %ID/Organ; format: ADME, organism-based; details: in vivo; in short: as §1
Rattus norvegicus [9] = species: Rattus norvegicus; test: Biodistribution of radiolabeled compound in rat bone after 24 hr activity expressed as %ID/Organ; format: ADME, organism-based, Bone element; details: in vivo; in short: as §1
Rattus norvegicus [10] = species: Rattus norvegicus; test: Biodistribution of radiolabeled compound in rat bone after 2 hr activity expressed as %ID/Organ; format: ADME, organism-based, Bone element; details: in vivo; in short: as §1
Rattus norvegicus [11] = species: Rattus norvegicus; test: Biodistribution of radiolabeled compound in rat bone after 30 min activity expressed as %ID/Organ; format: ADME, organism-based, Bone element; details: in vivo, 0.5 h; in short: as §1
Rattus norvegicus [12] = species: Rattus norvegicus; test: Biodistribution of radiolabeled compound in rat brain after 24 hr activity expressed as %ID/Organ; format: ADME, organism-based; details: in vivo; in short: as §1
Rattus norvegicus [13] = species: Rattus norvegicus; test: Biodistribution of radiolabeled compound in rat brain after 2 hr activity expressed as %ID/Organ; format: ADME, organism-based; details: in vivo; in short: as §1
Rattus norvegicus [14] = species: Rattus norvegicus; test: Biodistribution of radiolabeled compound in rat brain after 30 min activity expressed as %ID/Organ; format: ADME, organism-based; details: in vivo, 0.5 h; in short: as §1
Rattus norvegicus [15] = species: Rattus norvegicus; test: Biodistribution of radiolabeled compound in rat brain after 5 min activity expressed as %ID/Organ; format: ADME, organism-based; details: in vivo; in short: as §1
Rattus norvegicus [16] = species: Rattus norvegicus; test: Biodistribution of radiolabeled compound in rat fat after 24 hr activity expressed as %ID/Organ; format: ADME, organism-based, Adipose tissue; details: in vivo; in short: as §1
Rattus norvegicus [17] = species: Rattus norvegicus; test: Biodistribution of radiolabeled compound in rat fat after 2 hr activity expressed as %ID/Organ; format: ADME, organism-based, Adipose tissue; details: in vivo; in short: as §1
Rattus norvegicus [18] = species: Rattus norvegicus; test: Biodistribution of radiolabeled compound in rat fat after 30 min activity expressed as %ID/Organ; format: ADME, organism-based, Adipose tissue; details: in vivo, 0.5 h; in short: as §1
Rattus norvegicus [19] = species: Rattus norvegicus; test: Biodistribution of radiolabeled compound in rat fat after 5 min activity expressed as %ID/Organ; format: ADME, organism-based, Adipose tissue; details: in vivo; in short: as §1
Rattus norvegicus [20] = species: Rattus norvegicus; test: Biodistribution of radiolabeled compound in rat kidney after 5 min activity expressed as %ID/Organ; format: ADME, organism-based; details: in vivo; in short: as §1
Rattus norvegicus [21] = species: Rattus norvegicus; test: Biodistribution of radiolabeled compound in rat liver after 24 hr activity expressed as %ID/Organ; format: ADME, organism-based; details: in vivo; in short: as §1
Rattus norvegicus [22] = species: Rattus norvegicus; test: Biodistribution of radiolabeled compound in rat liver after 2 hr activity expressed as %ID/Organ; format: ADME, organism-based; details: in vivo; in short: as §1
Rattus norvegicus [23] = species: Rattus norvegicus; test: Biodistribution of radiolabeled compound in rat liver after 30 min activity expressed as %ID/Organ; format: ADME, organism-based; details: in vivo, 0.5 h; in short: as §1
Rattus norvegicus [24] = species: Rattus norvegicus; test: Biodistribution of radiolabeled compound in rat lung after 24 hr activity expressed as %ID/Organ; format: ADME, organism-based; details: in vivo; in short: as §1
Rattus norvegicus [25] = species: Rattus norvegicus; test: Biodistribution of radiolabeled compound in rat lung after 2 hr activity expressed as %ID/Organ; format: ADME, organism-based; details: in vivo; in short: as §1
Rattus norvegicus [26] = species: Rattus norvegicus; test: Biodistribution of radiolabeled compound in rat lung after 30 min activity expressed as %ID/Organ; format: ADME, organism-based; details: in vivo, 0.5 h; in short: as §1
Rattus norvegicus [27] = species: Rattus norvegicus; test: Biodistribution of radiolabeled compound in rat lung after 5 min activity expressed as %ID/Organ; format: ADME, organism-based; details: in vivo; in short: as §1
Rattus norvegicus [28] = species: Rattus norvegicus; test: Biodistribution of radiolabeled compound in rat muscle after 24 hr activity expressed as %ID/Organ; format: ADME, organism-based, Muscle tissue; details: in vivo; in short: as §1
Rattus norvegicus [29] = species: Rattus norvegicus; test: Biodistribution of radiolabeled compound in rat muscle after 2 hr activity expressed as %ID/Organ; format: ADME, organism-based, Muscle tissue; details: in vivo; in short: as §1
Rattus norvegicus [30] = species: Rattus norvegicus; test: Biodistribution of radiolabeled compound in rat muscle after 30 min activity expressed as %ID/Organ; format: ADME, organism-based, Muscle tissue; details: in vivo, 0.5 h; in short: as §1
Rattus norvegicus [31] = species: Rattus norvegicus; test: Biodistribution of radiolabeled compound in rat heart after 24 hr activity expressed as %ID/Organ; format: ADME, organism-based; details: in vivo; in short: as §1
Rattus norvegicus [32] = species: Rattus norvegicus; test: Biodistribution of radiolabeled compound in rat heart after 2 hr activity expressed as %ID/Organ; format: ADME, organism-based; details: in vivo; in short: as §1
Rattus norvegicus [33] = species: Rattus norvegicus; test: Biodistribution of radiolabeled compound in rat heart after 30 min activity expressed as %ID/Organ; format: ADME, organism-based; details: in vivo, 0.5 h; in short: as §1
Rattus norvegicus [34] = species: Rattus norvegicus; test: Biodistribution of radiolabeled compound in rat heart after 5 min activity expressed as %ID/Organ; format: ADME, organism-based; details: in vivo; in short: as §1
Rattus norvegicus [35] = species: Rattus norvegicus; test: Biodistribution of radiolabeled compound in rat kidney after 24 hr activity expressed as %ID/Organ; format: ADME, organism-based; details: in vivo; in short: as §1
Rattus norvegicus [36] = species: Rattus norvegicus; test: Biodistribution of radiolabeled compound in rat kidney after 2 hr activity expressed as %ID/Organ; format: ADME, organism-based; details: in vivo; in short: as §1
Rattus norvegicus [37] = species: Rattus norvegicus; test: Biodistribution of radiolabeled compound in rat kidney after 30 min activity expressed as %ID/Organ; format: ADME, organism-based; details: in vivo, 0.5 h; in short: as §1
Rattus norvegicus [38] = species: Rattus norvegicus; test: Biodistribution of radiolabeled compound in rat bone after 5 min activity expressed as %ID/Organ; format: ADME, organism-based, Bone element; details: in vivo; in short: as §1
Rattus norvegicus [39] = species: Rattus norvegicus; test: Biodistribution of radiolabeled compound in rat liver after 5 min activity expressed as %ID/Organ; format: ADME, organism-based; details: in vivo; in short: as §1

Biodistribution (Rattus norvegicus [1]): 0.58%
Biodistribution (Rattus norvegicus [2]): 1.05%
Biodistribution (Rattus norvegicus [3]): 0.54%
Substance: Cu-DOTA

Biodistribution (Rattus norvegicus [1]): 0.21%
Biodistribution (Rattus norvegicus [2]): 0.49%
Biodistribution (Rattus norvegicus [3]): 0.21%
Substance: Cu-TETA

Biodistribution (Rattus norvegicus [4]): 18.27%
Biodistribution (Rattus norvegicus [5]): 0.14%
Biodistribution (Rattus norvegicus [6]): 0.32%
Biodistribution (Rattus norvegicus [7]): 3.79%
Biodistribution (Rattus norvegicus [8]): 13.45%
Biodistribution (Rattus norvegicus [9]): 0.24%
Biodistribution (Rattus norvegicus [10]): 0.56%
Biodistribution (Rattus norvegicus [11]): 1.69%
Biodistribution (Rattus norvegicus [12]): 0.002%
Biodistribution (Rattus norvegicus [13]): 0.008%
Biodistribution (Rattus norvegicus [14]): 0.036%
Biodistribution (Rattus norvegicus [15]): 0.097%
Biodistribution (Rattus norvegicus [16]): 0.12%
Biodistribution (Rattus norvegicus [17]): 0.22%
Biodistribution (Rattus norvegicus [18]): 2.14%
Biodistribution (Rattus norvegicus [19]): 3.99%
Biodistribution (Rattus norvegicus [20]): 2.64%
Biodistribution (Rattus norvegicus [21]): 0.39%
Biodistribution (Rattus norvegicus [22]): 0.93%
Biodistribution (Rattus norvegicus [23]): 1.47%
Biodistribution (Rattus norvegicus [24]): 0.019%
Biodistribution (Rattus norvegicus [25]): 0.044%
Biodistribution (Rattus norvegicus [26]): 0.21%
Biodistribution (Rattus norvegicus [27]): 0.72%
Biodistribution (Rattus norvegicus [28]): 0.28%
Biodistribution (Rattus norvegicus [29]): 1.39%
Biodistribution (Rattus norvegicus [30]): 6.42%
Biodistribution (Rattus norvegicus [31]): 0.0065%
Biodistribution (Rattus norvegicus [32]): 0.0095%
Biodistribution (Rattus norvegicus [33]): 0.067%
Biodistribution (Rattus norvegicus [34]): 0.22%
Biodistribution (Rattus norvegicus [35]): 0.064%
Biodistribution (Rattus norvegicus [36]): 0.44%
Biodistribution (Rattus norvegicus [37]): 1.14%
Biodistribution (Rattus norvegicus [38]): 4.52%
Biodistribution (Rattus norvegicus [39]): 2.47%
Substance: Cu-CB-DO2A

Biodistribution (Rattus norvegicus [1]): 0.032%
Biodistribution (Rattus norvegicus [2]): 0.14%
Biodistribution (Rattus norvegicus [3]): 0.064%
Substance: Cu-CB-TE2A
